From ChEMBL document CHEMBL1155286, “Second generation of 2H-benzimidazole 1,3-dioxide derivatives as anti-trypanosomatid agents: synthesis, biological evaluation, and mode of action studies” (Eur J Med Chem, 2009)
The source made the active and inactive calls. The calls are words filed in the database; no cut-off is given here.

Tests used:
Trypanosoma cruzi [1] = experiment: Antitrypanosomal activity against Trypanosoma cruzi Tulahuen 2 epimastigotes assessed as inhibition of parasite growth after 5 days; format: functional; conditions: for IC50: Trypanosoma cruzi, Tulahuen 2, 120 h, read-out: ID50 (the source's name)
In short: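 Stationary-phase (10-day) Tulahuen 2 epimastigotes inoculated at 1×10^6 cells/mL in BHI-Tryptose + 5% FBS, 28 °C, drug added from DMSO stock (final DMSO ≤0.4%; control 0.4% DMSO). Growth followed as A600; inhibition from day-5 vs day-0 absorbance relative to control. ID50 = concentration reducing absorbance ratio to 50%; three independent experiments.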

[2] = Selective index, ratio of ID50 for mouse J774 cells to ID50 for Trypanosoma cruzi Tulahuen 2
[3] = Cytotoxicity against mouse J774 cells; format: cell-based; conditions: read-out: ID50 (the source's name)
J774 = experiment: Cytotoxicity against mouse J774 cells at 100 uM relative to 5-((hydroxyimino)methyl)-2,2-dimethyl-2H-benzo[d]imidazole 1,3-dioxide; format: cell-based; conditions: j774, 100 µM
Trypanosoma cruzi [4] = experiment: Antitrypanosomal activity against Trypanosoma cruzi Colombiana assessed as parasitic cytotoxicity at 25 uM after 5 days by MTT assay; format: functional
In short: (§1)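 Single 25 μM dose for 5 days on exponential-phase epimastigotes in BHI-Tryptose + 5% FBS, 24-well plates; MTT 0.4 mg/mL, 3 h at 37 °C after PBS wash, formazan in DMSO, OD595. PCyt = [[…] (ODd − ODdm)/(ODc − ODcm)] × 100 with medium-only blanks, compound-in-medium blanks and growth controls; three independent experiments.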

Trypanosoma cruzi [5] = experiment: Antitrypanosomal activity against Trypanosoma cruzi CL Brener epimastigotes assessed as parasitic cytotoxicity at 25 uM after 5 days by MTT assay; format: functional; in short: as §1
[6] = Selective index, ratio of ID50 for mouse J774 cells to ID50 for Leishmania braziliensis LTB300
Leishmania braziliensis [7] = experiment: Antiparasitic activity against Leishmania braziliensis MHOM/BR/00/LTB300 after 5 days by MTT assay; format: functional; conditions: MHOM/BR/00/LTB300, 120 h, read-out: ID50
In short: (§2)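 Epimastigotes (T. cruzi strains, BHI-Tryptose + 5% FBS, 28 °C) or L. braziliensis LTB300 promastigotes (axenic RPMI + 5% FBS, 28 °C) from exponential culture in 24-well plates; compounds from DMSO stock added for 5 days. Washed in PBS, 0.4 mg/mL MTT at 37 °C for 3 h, formazan dissolved in DMSO, OD595 read. Triplicate per concentration, six growth controls; 1.0–50.0 μM dose-response, ID50 = concentration reducing absorbance ratio to 50%; three independent experiments.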

Trypanosoma cruzi [8] = experiment: Inhibition of Mitochondrial dehydrogenase in Trypanosoma cruzi Y epimastigotes at 20 uM after 30 to 240 mins by MTT dye reduction assay in relative to control
In short: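 Y-strain epimastigotes, 10^6 per well in 500 µL, 20 μM compound, 28 °C for 30–240 min with time-matched untreated controls. MTT (50 µL of 5 mg/mL) added for 4 h more, stopped with acidic isopropanol, A570 read; activity expressed as % of untreated parasites.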

Trypanosoma cruzi [9] = experiment: Antitrypanosomal activity against Trypanosoma cruzi Y epimastigotes after 5 days by MTT assay; format: functional; conditions: 120 h, read-out: ID50; in short: as §2
Trypanosoma cruzi [10] = experiment: Reduction of end products excretion levels in Trypanosoma cruzi Y epimastigotes after 2 days by [1H]NMR method; format: functional, organism-based
In short: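 Y-strain epimastigotes treated 2 days with 5 μM compound; culture centrifuged 1500 g, 10 min, 4 °C, parasite-free supernatant stored at −20 °C. Supernatant plus DMF internal standard and D2O run by 1H NMR with water suppression; metabolite peaks confirmed by spiking and standards, compared to untreated and parasite-free medium.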

Trypanosoma cruzi [11] = experiment: Decrease of glucose uptake in Trypanosoma cruzi Y epimastigotes after 4 hrs relative to control; format: functional, organism-based
In short: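 Y-strain epimastigotes (80×10^6/mL) washed and resuspended in PBS with 1 mM glucose, exposed 4 h to 20 μM compound from DMSO. Parasite-free supernatant refluxed 1 h with Benedict's reagent; remaining glucose quantified at 700 nm against a calibration curve.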

Leishmania braziliensis [12] = experiment: Inhibition of Mitochondrial dehydrogenase in Leishmania braziliensis MHOM/BR/00/LTB300 at 20 uM after 30 to 240 mins by MTT dye reduction assay in relative to control
Trypanosoma cruzi [13] = experiment: Trypanocidal activity against Trypanosoma cruzi CL Brener amastigotes infected in Vero cells assessed as parasite infection at 2.5 uM after 72 hrs
Trypanosoma cruzi [14] = experiment: Antitrypanosomal activity against Trypanosoma cruzi CL Brener trypomastigotes infected in Vero cells assessed as parasite lysis at 10 uM after 26 hrs relative to untreated control; format: functional
In short: (§3)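 Cell-culture trypomastigotes released from infected Vero cells (37 °C, 5% CO2, 5–7 days), collected by centrifugation and allowed 4 h at 37 °C to swim off. Supernatant parasites exposed to 10.0–50.0 μM for 2–26 h; lysis counted in a Neubauer chamber relative to untreated parasites; three independent experiments.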

Trypanosoma cruzi [15] = experiment: Antitrypanosomal activity against Trypanosoma cruzi CL Brener trypomastigotes infected in Vero cells assessed as parasite lysis at 10 uM after 2 hrs relative to untreated control; format: functional; in short: as §3
Trypanosoma cruzi [16] = experiment: Antitrypanosomal activity against Trypanosoma cruzi CL Brener trypomastigotes infected in Vero cells assessed as parasite lysis at 10 uM after 22 hrs relative to untreated control; format: functional; in short: as §3
Trypanosoma cruzi [17] = experiment: Antitrypanosomal activity against Trypanosoma cruzi CL Brener trypomastigotes infected in Vero cells assessed as parasite lysis at 25 uM after 19 hrs relative to untreated control; format: functional; in short: as §3
Trypanosoma cruzi [18] = experiment: Trypanocidal activity against Trypanosoma cruzi CL Brener amastigotes infected in Vero cells assessed as parasite infection at 5 uM after 72 hrs; format: functional
In short: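 Vero cells (4×10^7/L) on coverslips in modified Eagle's medium + 3% FBS, 37 °C; after 24 h infected with trypomastigotes (5×10^9/L) ± compound. Non-internalized parasites removed at 24 h, fresh medium ± compound, 72 h further incubation; May-Grünwald-Giemsa stain, 500 cells scored for % infected and amastigotes per cell; endocytic index = product of the two.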

Trypanosoma cruzi [19] = experiment: Antitrypanosomal activity against Trypanosoma cruzi CL Brener trypomastigotes infected in Vero cells assessed as parasite lysis at 10 uM after 3 hrs relative to untreated control; format: functional; in short: as §3
Trypanosoma cruzi [20] = experiment: Antitrypanosomal activity against Trypanosoma cruzi CL Brener trypomastigotes infected in Vero cells assessed as parasite lysis at 50 uM after 19 hrs relative to untreated control; format: functional; in short: as §3
Trypanosoma cruzi [21] = experiment: Antitrypanosomal activity against Trypanosoma cruzi CL Brener epimastigotes after 5 days by MTT assay; format: functional; conditions: 120 h, read-out: ID50; in short: as §2
Trypanosoma cruzi [22] = experiment: Antitrypanosomal activity against Trypanosoma cruzi Colombiana after 5 days by MTT assay; conditions: 120 h, read-out: ID50

| Structure (SMILES) | IC50 (Trypanosoma cruzi [1]) | IC50 (Trypanosoma cruzi [9]) | Ratio [2] | CC50 [3] | Activity (J774) | Activity (Trypanosoma cruzi [4]) | Activity (Trypanosoma cruzi [5]) | Ratio [6] | IC50 (Leishmania braziliensis [7]) | also measured |
| --- | --- | --- | --- | --- | --- | --- | --- | --- | --- | --- |
| CC1(Cc2ccccc2)[N+]([O-])=c2ccccc2=[N+]1[O-] | > 50 µM | – | <6 | 302 µM | 0.46% | 18.6% | 47% | 14.6 | 20.7 µM | – |
| COc1ccc(CC2(C)[N+]([O-])=c3ccccc3=[N+]2[O-])cc1 | – | – | 8 | > 400 µM | 0.32% | 30.8% | – | >11.4 | 35 µM | ID50 (Trypanosoma cruzi [1]): > 50 µM |
| CC1(C)[N+]([O-])=c2cc(Cl)c(Cl)cc2=[N+]1[O-] | 14.5 µM | 9.9 µM | 6.9 | 100 µM | 0.87% | 94.4% | 88.3% | 9.9 | 10.1 µM | – |
| [O-][N+]1=c2cc(Cl)c(Cl)cc2=[N+]([O-])C12CCCC2 | 12 µM | 5.3 µM | 3.3 | 39 µM | 1.65% | 60.9% | 67.1% | 7.2 | 5.4 µM | – |
| Cc1c(Sc2ccccc2)[n+]([O-])c2cc(Cl)c(Cl)cc2[n+]1[O-] | – | – | – | – | – | – | – | – | – | Activity (Trypanosoma cruzi [8]): Active |
| CC1(Cc2ccc(Cl)cc2)[N+]([O-])=c2ccccc2=[N+]1[O-] | 40 µM | – | 1.4 | 55 µM | 1.42% | – | – | – | – | – |
| COc1ccc2c(c1)=[N+]([O-])C1(CCCC1)[N+]=2[O-] | 25 µM | 4.9 µM | 4 | 100 µM | 0.89% | 17.3% | 62.6% | <2 | > 50 µM | – |
| CCCCCCCCCCCCCCCCOP(=O)([O-])OCC[N+](C)(C)C [MILTEFOSINE] | – | – | – | 136 µM | – | – | – | 15.1 | 9 µM | Activity (Leishmania braziliensis [12]): Active |
| CC1CS(=O)(=O)CCN1/N=C/c1ccc([N+](=O)[O-])o1 (stereo not given) [NIFURTIMOX] | 7.7 µM | 9.7 µM | 44.9 | 346 µM | – | 87% | 90% | – | – | Activity (Trypanosoma cruzi [8]): inactive; IC50 (Trypanosoma cruzi [21]): 4.9 µM; Activity (Trypanosoma cruzi [11]): inactive; IC50 (Trypanosoma cruzi [22]): 3.4 µM |
| [O-][N+]1=c2ccc(/C=N/O)cc2=[N+]([O-])C12CCCC2 | 19.8 µM | 5.7 µM | 6.6 | 130 µM | 0.82% | 29% | 65.6% | 4.9 | 26.7 µM | – |
| CC1(C)[N+]([O-])=c2ccc(/C=N/O)cc2=[N+]1[O-] | – | 16.4 µM | 6.2 | 77 µM | – | 21.7% | 46.6% | <1.5 | > 50 µM | IC50 (Trypanosoma cruzi [21]): > 40 µM |
| [O-][N+]1=c2ccc(Br)cc2=[N+]([O-])C12CCCC2 | 16.3 µM | 3.5 µM | 6.1 | 100 µM | 0.82% | 83.8% | 91.5% | 3.7 | 26.7 µM | Activity (Trypanosoma cruzi [8]): inactive; Activity (Trypanosoma cruzi [14]): 16%; Activity (Trypanosoma cruzi [10]): Active; Activity (Trypanosoma cruzi [11]): Active; Activity (Trypanosoma cruzi [15]): 0%; Activity (Leishmania braziliensis [12]): Active; Activity (Trypanosoma cruzi [16]): 16%; Activity (Trypanosoma cruzi [19]): 35% |

Now from value to compound, other results behind:

| IC50 (Trypanosoma cruzi [1]) | IC50 (Trypanosoma cruzi [9]) | Structure (SMILES) | Ratio [2] | CC50 [3] | Activity (J774) | Activity (Trypanosoma cruzi [4]) | Activity (Trypanosoma cruzi [5]) | Ratio [6] | IC50 (Leishmania braziliensis [7]) | also measured |
| --- | --- | --- | --- | --- | --- | --- | --- | --- | --- | --- |
| 8.1 µM | – | CC1(C)[N+]([O-])=c2ccc(/C=C/c3ccc(Cl)cc3)cc2=[N+]1[O-] | 6.4 | 52 µM | 1.48% | – | – | – | – | – |
| 5.1 µM | 3.3 µM | Cc1ccc2c(c1)=[N+]([O-])C(C)(C)[N+]=2[O-] | – | – | – | 35.1% | 61.4% | – | 30.4 µM | Activity (Trypanosoma cruzi [8]): inactive; Activity (Trypanosoma cruzi [10]): Active; Activity (Trypanosoma cruzi [11]): inactive; Activity (Leishmania braziliensis [12]): inactive |
| 7.9 µM | 15.8 µM | Cc1ccc2c(c1)=[N+]([O-])C1(CCCC1)[N+]=2[O-] | 8 | 63 µM | 1.22% | 59.3% | 56.5% | 7.1 | 8.9 µM | Activity (Trypanosoma cruzi [8]): inactive; Activity (Trypanosoma cruzi [13]): 34.8%; Activity (Trypanosoma cruzi [14]): 24%; Activity (Trypanosoma cruzi [10]): Active; Activity (Trypanosoma cruzi [11]): Active; Activity (Trypanosoma cruzi [15]): 1%; Activity (Leishmania braziliensis [12]): Active; Activity (Trypanosoma cruzi [16]): 25%; Activity (Trypanosoma cruzi [17]): 24%; Activity (Trypanosoma cruzi [18]): 14.7%; Activity (Trypanosoma cruzi [19]): 39%; Activity (Trypanosoma cruzi [20]): 52% |
| 8.4 µM | – | CC1(Cc2ccc([N+](=O)[O-])cc2)[N+]([O-])=c2ccccc2=[N+]1[O-] | 14.5 | 122 µM | 0.47% | – | – | – | – | – |
| 9.5 µM | 6.4 µM | [O-][N+]1=c2ccccc2=[N+]([O-])C12CCCC2 | >42.1 | > 400 µM | 0.75% | 94.8% | 83.7% | >111.1 | 3.6 µM | – |
| 10.1 µM | – | CC1(C)[N+]([O-])=c2ccc(Cl)cc2=[N+]1[O-] | 3.8 | 38 µM | 1.74% | – | – | – | – | – |
| 7.4 µM | – | O=C(Cn1ccnc1[N+](=O)[O-])NCc1ccccc1 [BENZNIDAZOLE] | – | – | – | – | – | – | – | Activity (Trypanosoma cruzi [8]): Active |
| 5.4 µM | – | CCCCCC1(C)[N+]([O-])=c2ccccc2=[N+]1[O-] | 43.1 | 233 µM | 0.01% | 77.1% | 88.2% | <4.7 | > 50 µM | – |
| 3.1 µM | – | CC1(C)[N+]([O-])=c2ccc(/C=C/c3ccc4c(c3)OCO4)cc2=[N+]1[O-] | 18.7 | 58 µM | 1.37% | – | – | – | – | – |
